Test results taken from ChEMBL document CHEMBL1153609, “Synthesis and cytotoxic activity of alpha-santonin derivatives” (Eur J Med Chem, 2009).
pIC50: −log10 of the molar value.

Experiments:
A549 = test: Cytotoxicity against human A549 cells after 72 hrs by MTT assay; assay type: functional, cell-based; conditions: A549, 72 h
In short: (§1)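 Cells kept in RPMI-1640 with 10% FBS, 2 mM glutamine, penicillin/streptomycin, at 37 °C under 5% CO2. Seeded at 10^5 cells/well (adherent) or 0.5×10^5 cells/well (suspension). After 24 h, compounds in DMSO (0.09–25 μg/mL) added for 72 h; doxorubicin positive control. Medium then replaced with 0.5 mg/mL MTT for 3 h, formazan dissolved in DMSO, absorbance read at 595 nm as % of control; IC50 derived.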

HCT-8 = test: Cytotoxicity against human HCT8 cells after 72 hrs by MTT assay; assay type: functional, cell-based; conditions: HCT-8, 72 h; in short: as §1
PC-3 = test: Cytotoxicity against human PC3 cells after 72 hrs by MTT assay; assay type: functional, cell-based; conditions: PC-3, 72 h; in short: as §1
OVCAR-8 = test: Cytotoxicity against human OVCAR8 cells after 72 hrs by MTT assay; assay type: functional, cell-based; conditions: OVCAR-8, 72 h; in short: as §1
HL-60 = test: Cytotoxicity against human HL60 cells after 72 hrs by MTT assay; assay type: functional, cell-based; conditions: HL-60, 72 h; in short: as §1
SF-295 = test: Cytotoxicity against human SF295 cells after 72 hrs by MTT assay; assay type: functional, cell-based; conditions: SF-295, 72 h; in short: as §1
A704 = test: Cytotoxicity against human A704 cells after 72 hrs by MTT assay; assay type: functional, cell-based; conditions: A704, 72 h; in short: as §1
UACC-257 = test: Cytotoxicity against human UACC257 cells after 72 hrs by MTT assay; assay type: functional, cell-based; conditions: UACC-257, 72 h; in short: as §1
MDA-MB-435 = test: Cytotoxicity against human MDA-MB-435 cells after 72 hrs by MTT assay; assay type: functional, cell-based; conditions: MDA-MB-435, 72 h; in short: as §1
PBMC = test: Cytotoxicity against human PBMC cells after 72 hrs by alamar blue assay; assay type: cell-based
In short: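 PBMC came from heparinized blood of healthy non-smoking donors and were isolated by Ficoll-Hypaque density gradient. Cultured in RPMI-1640 with 20% FBS, glutamine and antibiotics, with 2% phytohemagglutinin. Plated at 3×10^5 cells/well; after 24 h, compounds in DMSO (0.09–25 μg/mL) added for 72 h; doxorubicin positive control. Resazurin added 24 h before end; absorbance read at 570 and 595 nm as % of control.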

Row | Structure (SMILES) | pIC50 (A549) | pIC50 (HCT-8) | pIC50 (PC-3) | pIC50 (OVCAR-8) | pIC50 (HL-60) | pIC50 (SF-295) | pIC50 (A704) | pIC50 (UACC-257) | pIC50 (MDA-MB-435) | pIC50 (PBMC)
1 | CC1=C2[C@H]3OC(=O)[C@@H](C)[C@@H]3CC[C@@](C)(O)[C@@H]2CC1=O | < 4.00 | < 4.00 | < 4.00 | < 4.00 | < 4.00 | < 4.00 | < 4.00 | < 4.00 | < 4.00 | –
2 | CC1=C2[C@H]3OC(=O)[C@](C)([Se]c4ccccc4)[C@@H]3CC[C@@]2(C)C=CC1=O | < 4.00 | < 4.00 | < 4.00 | < 4.00 | < 4.00 | < 4.00 | < 4.00 | < 4.00 | < 4.00 | –
3 | CC(=O)O[C@]1(C)CC[C@H]2[C@H](C)C(=O)O[C@@H]2C2=C(C)C(=O)C[C@H]21 | < 4.00 | < 4.00 | < 4.00 | < 4.00 | < 4.00 | < 4.00 | < 4.00 | < 4.00 | < 4.00 | –
4 | C=C1C(=O)O[C@@H]2C3=C(C)C(=O)C=C[C@]3(C)CC[C@@H]12 | 4.87 | 5.53 | 4.88 | 5.16 | 5.94 | 5.57 | 4.99 | 5.22 | 5.17 | 5.49
5 | C=C1C(=O)O[C@@H]2C3=C(C)C(=O)C[C@H]3[C@](C)(OC(C)=O)CC[C@@H]12 | 4.99 | 6.44 | 4.84 | 5.06 | 5.80 | 5.51 | 5.03 | 5.11 | 5.05 | 4.87
6 | CC1=C2[C@H]3OC(=O)[C@@H](C)[C@@H]3CC[C@@](C)(O)[C@@H]2C[C@@H]1O | < 4.00 | < 4.00 | < 4.00 | < 4.00 | < 4.00 | < 4.00 | < 4.00 | < 4.00 | < 4.00 | –
7 | CC(=O)O[C@]1(C)CC[C@H]2[C@H](C)C(=O)O[C@@H]2C2=C(C)[C@@H](O)C[C@H]21 | < 4.00 | < 4.00 | < 4.00 | < 4.00 | < 4.00 | < 4.00 | < 4.00 | < 4.00 | < 4.00 | –
8 | C=C1C(=O)O[C@H]2[C@H]1CC[C@]1(C)C3(C)C(=O)C=CC231 (some centres not stated) | 4.84 | 5.71 | 5.29 | 5.41 | 5.64 | 5.67 | 5.44 | 5.31 | 5.34 | 4.87
9 | COc1cccc2c1C(=O)c1c(O)c3c(c(O)c1C2=O)C[C@@](O)(C(=O)CO)C[C@@H]3O[C@H]1C[C@H](N)[C@H](O)[C@H](C)O1 [DOXORUBICIN] | 6.14 | 7.70 | 5.88 | 6.29 | 7.40 | 6.32 | 5.70 | 6.22 | 6.02 | 5.75
10 | CC(C)=C1CC[C@H]2[C@H](C)C(=O)O[C@@H]2/C1=C\CC(=O)O [ISOFOTOSANTONIC ACID] | < 4.00 | < 4.00 | < 4.00 | < 4.00 | < 4.00 | < 4.00 | < 4.00 | < 4.00 | < 4.00 | –
11 | C[C@@H]1C(=O)O[C@H]2[C@H]1CC[C@]1(C)C3(C)C(=O)C=CC231 (some centres not stated) [LUMISANTONIN] | 4.16 | 4.23 | 4.18 | 4.30 | 4.10 | 4.16 | 4.07 | < 4.00 | 4.04 | –
12 | CC1=C2[C@H]3OC(=O)[C@@H](C)[C@@H]3CC[C@@]2(C)C=CC1=O [SANTONIN] | < 4.00 | < 4.00 | < 4.00 | < 4.00 | < 4.00 | < 4.00 | < 4.00 | < 4.00 | < 4.00 | –
